Measured values from ChEMBL document CHEMBL4052710 (Bioorg Med Chem Lett, 2017).

Key:
[1] = target: CDK4/Cyclin D3 (Homo sapiens) (UniProt P11802+P30281); experiment: Inhibition of human CDK4/CyclinD3 at 1 uM by enzymatic radiometric assay; assay type: protein-complex assay
Outline: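 Kinase panel run through the Eurofins KinaseProfiler, with compound at a fixed 1 µM. Values are means of two independent experiments.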

[2] = target: Vascular endothelial growth factor receptor 2 (Homo sapiens, UniProt P35968); experiment: Inhibition of human VEGFR2 at 1 uM by enzymatic radiometric assay
Vascular endothelial growth factor receptor 2, sequence (P35968 whole entry): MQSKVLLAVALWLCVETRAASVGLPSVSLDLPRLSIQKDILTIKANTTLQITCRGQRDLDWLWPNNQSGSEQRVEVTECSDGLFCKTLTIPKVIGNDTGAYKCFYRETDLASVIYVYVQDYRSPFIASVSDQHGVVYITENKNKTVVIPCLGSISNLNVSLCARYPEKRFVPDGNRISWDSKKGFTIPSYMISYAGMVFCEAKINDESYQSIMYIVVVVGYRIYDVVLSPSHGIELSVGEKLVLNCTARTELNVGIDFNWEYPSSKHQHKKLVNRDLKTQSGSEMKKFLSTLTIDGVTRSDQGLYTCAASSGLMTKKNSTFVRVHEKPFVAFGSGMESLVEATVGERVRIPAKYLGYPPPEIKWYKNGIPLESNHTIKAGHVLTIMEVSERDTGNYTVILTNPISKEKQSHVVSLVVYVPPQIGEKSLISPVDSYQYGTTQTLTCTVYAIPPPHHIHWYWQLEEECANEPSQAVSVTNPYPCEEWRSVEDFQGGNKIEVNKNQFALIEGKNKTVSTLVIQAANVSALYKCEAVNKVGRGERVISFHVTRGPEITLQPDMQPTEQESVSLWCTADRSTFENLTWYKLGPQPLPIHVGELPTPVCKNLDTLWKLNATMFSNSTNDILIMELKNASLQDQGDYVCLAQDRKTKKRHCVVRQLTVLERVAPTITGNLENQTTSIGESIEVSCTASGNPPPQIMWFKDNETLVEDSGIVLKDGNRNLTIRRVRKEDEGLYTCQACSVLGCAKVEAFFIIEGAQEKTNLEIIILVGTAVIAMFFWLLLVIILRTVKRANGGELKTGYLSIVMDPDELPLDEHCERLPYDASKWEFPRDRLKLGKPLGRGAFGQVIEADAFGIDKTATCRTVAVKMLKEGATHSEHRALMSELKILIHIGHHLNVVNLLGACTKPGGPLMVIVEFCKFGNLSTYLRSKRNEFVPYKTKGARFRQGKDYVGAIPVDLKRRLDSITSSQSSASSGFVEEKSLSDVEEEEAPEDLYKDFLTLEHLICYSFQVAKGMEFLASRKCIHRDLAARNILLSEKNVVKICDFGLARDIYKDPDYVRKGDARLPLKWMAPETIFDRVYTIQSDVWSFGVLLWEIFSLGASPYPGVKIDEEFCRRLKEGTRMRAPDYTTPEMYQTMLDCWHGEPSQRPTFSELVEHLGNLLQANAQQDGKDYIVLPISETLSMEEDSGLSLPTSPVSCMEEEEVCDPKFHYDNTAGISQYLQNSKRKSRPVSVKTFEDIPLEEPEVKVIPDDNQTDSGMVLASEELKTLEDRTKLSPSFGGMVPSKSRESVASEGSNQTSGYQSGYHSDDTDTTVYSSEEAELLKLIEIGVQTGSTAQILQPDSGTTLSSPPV

[3] = tested on: A549; experiment: Growth inhibition of human A549 cells incubated for 72 hrs at 10 uM by CCK8 assay; assay type: functional; conditions: A549, 72 h, read-out: GI
Outline: (§1)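 CCK8 viability assay on a panel of human cancer cell lines, with an initial screen at fixed concentrations of 1 µM and 10 µM.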

[4] = tested on: A549; experiment: Growth inhibition of human A549 cells incubated for 72 hrs at 1 uM by CCK8 assay; assay type: functional; conditions: A549, 72 h, read-out: GI; outline: as §1
[5] = tested on: T47D; experiment: Growth inhibition of human T47D cells incubated for 72 hrs at 10 uM by CCK8 assay; assay type: functional; conditions: read-out: GI; outline: as §1
[6] = tested on: T47D; experiment: Growth inhibition of human T47D cells incubated for 72 hrs at 1 uM by CCK8 assay; assay type: functional; conditions: read-out: GI; outline: as §1
[7] = tested on: NCI-H1299; experiment: Growth inhibition of human H1299 cells incubated for 72 hrs at 10 uM by CCK8 assay; assay type: functional; conditions: NCI-H1299, 72 h, read-out: GI; outline: as §1
[8] = tested on: NCI-H1299; experiment: Growth inhibition of human H1299 cells incubated for 72 hrs at 1 uM by CCK8 assay; assay type: functional; conditions: NCI-H1299, 72 h, read-out: GI; outline: as §1
[9] = tested on: OVCAR-5; experiment: Growth inhibition of human OVCAR5 cells incubated for 72 hrs at 10 uM by CCK8 assay; assay type: functional; conditions: OVCAR-5, 72 h, read-out: GI; outline: as §1
[10] = tested on: OVCAR-5; experiment: Growth inhibition of human OVCAR5 cells incubated for 72 hrs at 1 uM by CCK8 assay; assay type: functional; conditions: OVCAR-5, 72 h, read-out: GI; outline: as §1
[11] = tested on: SiHa; experiment: Growth inhibition of human SiHa cells incubated for 72 hrs at 10 uM by CCK8 assay; assay type: functional; conditions: read-out: GI; outline: as §1
[12] = tested on: SiHa; experiment: Growth inhibition of human SiHa cells incubated for 72 hrs at 1 uM by CCK8 assay; assay type: functional; conditions: read-out: GI; outline: as §1
[13] = tested on: NCI-H460; experiment: Growth inhibition of human H460 cells incubated for 72 hrs at 10 uM by CCK8 assay; assay type: functional; conditions: NCI-H460, 72 h, read-out: GI; outline: as §1
[14] = tested on: NCI-H460; experiment: Growth inhibition of human H460 cells incubated for 72 hrs at 1 uM by CCK8 assay; assay type: functional; conditions: NCI-H460, 72 h, read-out: GI; outline: as §1
[15] = tested on: HeLa; experiment: Growth inhibition of human HeLa cells incubated for 72 hrs at 10 uM by CCK8 assay; assay type: functional; conditions: read-out: GI; outline: as §1
[16] = tested on: HeLa; experiment: Growth inhibition of human HeLa cells incubated for 72 hrs at 1 uM by CCK8 assay; assay type: functional; conditions: read-out: GI; outline: as §1

| SMILES | inhibition [1] [%] | inhibition [2] [%] | inhibition of growth at 10 µM [3] [%] | inhibition of growth at 1 µM [4] [%] | inhibition of growth at 10 µM [5] [%] | inhibition of growth at 1 µM [6] [%] | inhibition of growth at 10 µM [7] [%] | inhibition of growth at 1 µM [8] [%] | inhibition of growth at 10 µM [9] [%] | inhibition of growth at 1 µM [10] [%] | inhibition of growth at 10 µM [11] [%] | inhibition of growth at 1 µM [12] [%] | inhibition of growth at 10 µM [13] [%] | inhibition of growth at 1 µM [14] [%] | inhibition of growth at 10 µM [15] [%] | inhibition of growth at 1 µM [16] [%] |
| --- | --- | --- | --- | --- | --- | --- | --- | --- | --- | --- | --- | --- | --- | --- | --- | --- |
| CN(C)C(=O)c1cc2cnc(Nc3ccc(NC(=O)C4(C(=O)Nc5ccc(F)cc5)CC4)cn3)nc2n1C1CCCC1 | 85 | -3 |  |  |  |  |  |  |  |  |  |  |  |  |  |  |
| COC(=O)c1ccc(NC(=O)C2(C(=O)Nc3ccc(Nc4ncc5cc(C(=O)N(C)C)n(C6CCCC6)c5n4)cc3)CC2)cc1 | 77 | 2 | 92 | 77.1 |  |  |  |  |  |  |  |  |  |  |  |  |
| CN(C)C(=O)c1cc2cnc(Nc3ccc(NC(=O)C4(C(=O)Nc5cccc(Br)c5)CC4)cc3)nc2n1C1CCCC1 | 72 | 6 | 92.2 | 20.2 | 94.6 | 29.1 | 77.5 | 46.6 | 89.6 | 0.04 | 92.5 | 13.9 |  |  |  |  |
| CN(C)C(=O)c1cc2cnc(Nc3ccc(N)cn3)nc2n1C1CCCC1 |  |  |  |  | 61.1 | 18.8 | 82.1 | 60.1 | 68 | 12.3 | 61.5 | -21.2 | 62 | -0.6 | 68.7 | 3.7 |
| CN(C)C(=O)c1cc2cnc(Nc3ccc(NC(=O)C4(C(=O)Nc5ccc(Br)cc5)CC4)cc3)nc2n1C1CCCC1 | 48 | 26 | 90.3 | -6.6 | 94.3 | 21.1 | 76.9 | 27.6 | 87.8 | 13.7 | 98.8 | 23.2 | 96.4 | 31.5 |  |  |
| CN(C)C(=O)c1cc2cnc(Nc3ccc(NC(=O)C4(C(=O)Nc5cccc(C#N)c5)CC4)cc3)nc2n1C1CCCC1 | 53 | 29 | 73.6 | 70.8 |  |  |  |  |  |  |  |  |  |  |  |  |
| CN(C)C(=O)c1cc2cnc(Nc3ccc(NC(=O)C4(C(=O)Nc5cccc(O)c5)CC4)cc3)nc2n1C1CCCC1 | 94 | 24 |  |  | 83.7 | 80.7 | 78.5 | 77.5 | 86 | 58.5 | 75.7 | -19.8 | 94.9 | 75.5 | 96.6 | 57 |
| CN(C)C(=O)c1cc2cnc(Nc3ccc(NC(=O)C4(C(=O)Nc5cccc(F)c5)CC4)cc3)nc2n1C1CCCC1 | 61 | 7 | 91.8 | 33.2 | -0.4 | -3.2 | 87 | 64.2 | 85.6 | 26.3 | 107 | 29.7 | 98.8 | 45.1 |  |  |
| CN(C)C(=O)c1cc2cnc(Nc3ccc(NC(=O)C4(C(=O)Nc5ccc(Cl)cc5)CC4)cc3)nc2n1C1CCCC1 | 65 | 5 | 100 | 24.7 | 95 | 22.8 | 88.6 | 52.2 | 85.3 | 8.1 |  | -0.8 | 95.7 | 21.3 |  |  |
| CN(C)C(=O)c1cc2cnc(Nc3ccc(NC(=O)C4(C(=O)Nc5ccccc5)CC4)cc3)nc2n1C1CCCC1 | 82 | 8 | 88.8 | 75 | 93.9 | 52.8 | 90.5 | 71.2 | 77.1 | 52.1 | 106 | 58 | 95.9 | 42.4 |  |  |
| Cc1ccc(NC(=O)C2(C(=O)Nc3ccc(Nc4ncc5cc(C(=O)N(C)C)n(C6CCCC6)c5n4)cc3)CC2)cc1 | 62 | 9 | 90.6 | 40.2 | 99.6 | 47.9 | 84.5 |  | 80.6 |  | 104 | 37 |  |  |  |  |
| CN(C)C(=O)c1cc2cnc(Nc3ccc(NC(=O)C4(C(=O)Nc5ccc(C(F)(F)F)cc5)CC4)cc3)nc2n1C1CCCC1 | 32 | 1 | 87.9 | -25.3 | 94.9 | 29.6 |  |  |  |  |  |  |  |  |  |  |
| CN(C)C(=O)c1cc2cnc(Nc3ccc(NC(=O)C4(C(=O)Nc5cccc(Cl)c5)CC4)cc3)nc2n1C1CCCC1 | 44 | 15 | 90.7 | 8.3 | 92.6 | 39.3 | 84.1 | 47.9 | 88.1 | 15.5 | 97.3 | 16.2 | 101 | 44 |  |  |
| COc1cccc(NC(=O)C2(C(=O)Nc3ccc(Nc4ncc5cc(C(=O)N(C)C)n(C6CCCC6)c5n4)cc3)CC2)c1 | 66 | -2 | 96 | 77.2 | 93.5 | 56.3 |  |  |  |  |  |  |  |  |  |  |
| CN(C)C(=O)c1cc2cnc(Nc3ccc(NC(=O)C4(C(=O)Nc5ccccc5F)CC4)cc3)nc2n1C1CCCC1 | 75 | -2 | 88.6 | 79.1 | 97.8 | 85.2 | 89.6 | 70.2 | 82.6 | 58 | 103 | 63.4 | 93.1 | 28.2 |  |  |
| COC(=O)c1cccc(NC(=O)C2(C(=O)Nc3ccc(Nc4ncc5cc(C(=O)N(C)C)n(C6CCCC6)c5n4)cc3)CC2)c1 | 76 | -7 | 91 | 10.5 |  |  |  |  |  |  |  |  |  |  |  |  |
| CN(C)C(=O)c1cc2cnc(Nc3ccc(NC(=O)C4(C(=O)Nc5ccc(F)cc5)CC4)cc3F)nc2n1C1CCCC1 | 87 | 33 |  |  | 67.9 | 6.3 | 82.6 | 52.3 | 33 | -0.9 | 44.4 | 6.6 | 53 | 11.9 | 49.5 | 6.2 |
| CN(C)C(=O)c1cc2cnc(Nc3ccc(NC(=O)C4(C(=O)Nc5ccc(C#N)cc5)CC4)cc3)nc2n1C1CCCC1 | 84 | 21 | 95 | 86.1 |  |  |  |  |  |  |  |  |  |  |  |  |
| CN(C)C(=O)c1cc2cnc(Nc3ccc(NC(=O)C4(C(=O)Nc5cccc(C(F)(F)F)c5)CC4)cc3)nc2n1C1CCCC1 | 26 | -10 | 89.2 | 15.7 | 92.7 | 9.7 |  |  |  |  |  |  |  |  |  |  |
| COc1ccc(NC(=O)C2(C(=O)Nc3ccc(Nc4ncc5cc(C(=O)N(C)C)n(C6CCCC6)c5n4)cc3)CC2)cc1 | 77 | 19 | 78.5 | 74.4 | 96.1 | 76.4 |  |  |  |  |  |  |  |  |  |  |
| Cc1cccc(NC(=O)C2(C(=O)Nc3ccc(Nc4ncc5cc(C(=O)N(C)C)n(C6CCCC6)c5n4)cc3)CC2)c1 | 66 | 5 | 86.1 | 35.2 | 95.3 | 45.7 |  |  |  |  |  |  |  |  |  |  |
| CN(C)C(=O)c1cc2cnc(Nc3ccc(N4CCN(C(=O)C5(C(=O)Nc6ccc(F)cc6)CC5)CC4)cn3)nc2n1C1CCCC1 | 97 | -8 |  |  |  |  |  |  |  |  |  |  |  |  |  |  |
